Experiments:
Rattus norvegicus [1] = assay: Dose normalized AUC in Sprague-Dawley rat at 1 mg/kg, iv and 2 mg/kg, po administered via gavage by LC-MS/MS analysis; format: ADME, organism-based; conditions: in vivo
In short: (§1)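 Male Sprague-Dawley rats, fasted overnight with water ad libitum and fed 4 h after dosing. TFA salt given as a saline solution, either 1 mg/kg iv via femoral-vein cannula (n = 2) or 2 mg/kg po by gavage (n = 3). EDTA blood taken at 5 min (iv only), 15 and 30 min, and 1, 2, 4, 6, 8, 24 and 48 h. Plasma protein-precipitated with acetonitrile and assayed by LC-MS/MS; noncompartmental analysis.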

[2] = Cmax in Sprague-Dawley rat at 2 mg/kg, po administered via gavage by LC-MS/MS analysis; format: ADME, organism-based; set-up: dose 2 mg/kg, route oral; conditions: in vivo; in short: as §1
[3] = Volume of distribution at steady state in Sprague-Dawley rat at 1 mg/kg, iv and 2 mg/kg, po administered via gavage by LC-MS/MS analysis; format: ADME, organism-based; conditions: in vivo, read-out: Vdss; in short: as §1
[4] = Tmax in Sprague-Dawley rat at 1 mg/kg, iv and 2 mg/kg, po administered via gavage by LC-MS/MS analysis; format: ADME, organism-based; conditions: in vivo; in short: as §1
[5] = Tmax in beagle dog at 1 mg/kg, iv and 2 mg/kg, po administered via gavage by LC-MS/MS analysis; format: ADME, organism-based, Canis lupus familiaris; conditions: in vivo
In short: (§2)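 Beagle dogs, fasted overnight with water ad libitum and fed 4 h postdose. TFA salt in saline given 1 mg/kg iv via cephalic vein (n = 2) or 2 mg/kg by gastric gavage (n = 2). EDTA blood drawn at 5 min (iv only), 15 and 30 min, and 1, 2, 4, 6, 8, 24, 30, 48 and 72 h. Acetonitrile-precipitated plasma quantified by LC-MS/MS; parameters derived noncompartmentally.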

in vivo [6] = conditions: beagle, dog, plasma, iv, 1 mg/kg
in vivo [7] = conditions: beagle, dog, po, 2 mg/kg
[8] = Cmax in beagle dog at 2 mg/kg, po administered via gavage by LC-MS/MS analysis; format: ADME, organism-based, Canis lupus familiaris; set-up: dose 2 mg/kg, route oral; conditions: in vivo; in short: as §2
[9] = Terminal half life in Sprague-Dawley rat at 1 mg/kg, iv and 2 mg/kg, po administered via gavage by LC-MS/MS analysis; format: ADME, organism-based; conditions: in vivo, read-out: beta t1/2 (converted); in short: as §1
[10] = Plasma clearance in Sprague-Dawley rat at 1 mg/kg, iv and 2 mg/kg, po administered via gavage by LC-MS/MS analysis; format: ADME, organism-based; in short: as §1
Canis familiaris = assay: Dose normalized AUC in beagle dog at 1 mg/kg, iv and 2 mg/kg, po administered via gavage by LC-MS/MS analysis; format: ADME, organism-based, Canis lupus familiaris; conditions: in vivo; in short: as §2
in vivo [11] = conditions: beagle, dog
[12] = Volume of distribution at steady state in beagle dog at 1 mg/kg, iv and 2 mg/kg, po administered via gavage by LC-MS/MS analysis; format: ADME, organism-based, Canis lupus familiaris; conditions: in vivo, read-out: Vdss; in short: as §2
[13] = Oral bioavailability in Sprague-Dawley rat at 2 mg/kg administered via gavage by LC-MS/MS analysis; format: ADME, organism-based; conditions: in vivo; in short: as §1
[14] = biological target: Sodium channel protein type 5 subunit alpha (Homo sapiens, UniProt Q14524); assay: Inhibition of Nav1.5 (unknown origin)
Sodium channel protein type 5 subunit alpha, sequence (Q14524 whole entry): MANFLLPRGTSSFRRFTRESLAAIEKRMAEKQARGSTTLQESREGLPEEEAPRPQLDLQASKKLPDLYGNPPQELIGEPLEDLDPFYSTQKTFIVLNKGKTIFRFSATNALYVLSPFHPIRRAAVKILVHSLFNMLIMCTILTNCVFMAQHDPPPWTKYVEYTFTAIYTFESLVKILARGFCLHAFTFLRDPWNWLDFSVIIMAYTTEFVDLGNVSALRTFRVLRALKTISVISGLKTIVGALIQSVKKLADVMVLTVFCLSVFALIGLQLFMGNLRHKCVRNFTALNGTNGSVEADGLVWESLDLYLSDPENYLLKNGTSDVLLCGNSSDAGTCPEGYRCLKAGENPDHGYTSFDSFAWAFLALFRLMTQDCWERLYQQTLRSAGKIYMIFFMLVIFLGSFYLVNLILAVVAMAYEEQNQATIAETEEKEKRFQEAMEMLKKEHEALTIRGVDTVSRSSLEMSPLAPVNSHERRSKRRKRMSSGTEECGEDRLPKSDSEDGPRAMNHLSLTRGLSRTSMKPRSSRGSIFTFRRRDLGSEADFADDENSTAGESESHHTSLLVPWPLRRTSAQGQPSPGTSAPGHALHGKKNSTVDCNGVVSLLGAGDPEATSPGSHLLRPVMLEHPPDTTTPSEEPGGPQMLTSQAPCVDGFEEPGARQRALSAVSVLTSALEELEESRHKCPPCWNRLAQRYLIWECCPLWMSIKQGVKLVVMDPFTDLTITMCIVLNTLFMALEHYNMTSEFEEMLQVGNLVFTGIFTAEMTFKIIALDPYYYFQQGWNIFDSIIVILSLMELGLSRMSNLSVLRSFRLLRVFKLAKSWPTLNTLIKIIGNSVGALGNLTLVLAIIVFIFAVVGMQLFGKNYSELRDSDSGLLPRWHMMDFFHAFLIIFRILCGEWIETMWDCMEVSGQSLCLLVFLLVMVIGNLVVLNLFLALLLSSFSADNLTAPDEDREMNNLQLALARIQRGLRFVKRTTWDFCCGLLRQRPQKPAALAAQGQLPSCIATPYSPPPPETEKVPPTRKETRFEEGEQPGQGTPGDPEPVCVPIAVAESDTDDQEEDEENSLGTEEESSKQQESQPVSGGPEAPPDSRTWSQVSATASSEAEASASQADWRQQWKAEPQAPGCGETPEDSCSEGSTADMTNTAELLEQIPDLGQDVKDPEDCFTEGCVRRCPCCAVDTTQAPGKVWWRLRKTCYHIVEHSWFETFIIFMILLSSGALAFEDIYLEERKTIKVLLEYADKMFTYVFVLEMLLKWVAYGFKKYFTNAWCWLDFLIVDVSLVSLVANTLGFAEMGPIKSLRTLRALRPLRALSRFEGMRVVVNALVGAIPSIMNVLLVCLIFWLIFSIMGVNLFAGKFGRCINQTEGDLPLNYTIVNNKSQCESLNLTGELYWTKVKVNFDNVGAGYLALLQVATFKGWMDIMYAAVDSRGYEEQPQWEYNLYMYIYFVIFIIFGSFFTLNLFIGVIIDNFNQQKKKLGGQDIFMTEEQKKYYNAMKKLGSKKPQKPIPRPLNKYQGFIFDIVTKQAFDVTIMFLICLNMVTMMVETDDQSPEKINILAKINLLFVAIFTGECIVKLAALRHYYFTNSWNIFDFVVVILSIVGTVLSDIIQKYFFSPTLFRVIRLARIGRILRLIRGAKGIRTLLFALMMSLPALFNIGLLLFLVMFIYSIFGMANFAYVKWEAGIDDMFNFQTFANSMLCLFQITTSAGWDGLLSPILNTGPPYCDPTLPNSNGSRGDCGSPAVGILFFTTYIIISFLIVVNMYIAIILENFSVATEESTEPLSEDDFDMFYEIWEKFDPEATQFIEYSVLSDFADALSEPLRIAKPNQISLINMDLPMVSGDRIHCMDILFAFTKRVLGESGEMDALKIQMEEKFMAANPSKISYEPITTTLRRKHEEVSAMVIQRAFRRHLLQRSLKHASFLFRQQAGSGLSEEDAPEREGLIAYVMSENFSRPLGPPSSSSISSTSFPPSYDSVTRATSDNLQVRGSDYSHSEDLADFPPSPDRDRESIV
In short: (§3)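 Cardiac ion channel panel run on PatchXpress, testing functional currents (hERG/IKr, INa, ICaL) up to 30 μM. IKr was additionally assessed by nonfunctional MK-499 displacement binding.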

Rattus norvegicus [15] = assay: Toxicity in rat assessed as mortality at 100 mg/kg/day, po for 14 days; format: organism-based; set-up: route oral; conditions: in vivo, 336 h
In short: (§4)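 Exploratory 14-day oral safety study in male rats, dosed daily. Endpoints were mortality, physical signs observed over the dosing period, and clinical pathology parameters, including glucose and triglycerides.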

[16] = Inhibition of potassium channel IKr (unknown origin)
Mus musculus [17] = species on record: Mus musculus; assay: animal or person; conditions: Plasma, po, read-out: INH
[18] = Ratio of drug level in brain to plasma in Sprague-Dawley rat
Dipeptidyl peptidase 9 = Dipeptidyl peptidase 9 (Homo sapiens, UniProt Q86TI2); assay: Inhibition of DPP9 (unknown origin)
Dipeptidyl peptidase 9, sequence (Q86TI2 whole entry): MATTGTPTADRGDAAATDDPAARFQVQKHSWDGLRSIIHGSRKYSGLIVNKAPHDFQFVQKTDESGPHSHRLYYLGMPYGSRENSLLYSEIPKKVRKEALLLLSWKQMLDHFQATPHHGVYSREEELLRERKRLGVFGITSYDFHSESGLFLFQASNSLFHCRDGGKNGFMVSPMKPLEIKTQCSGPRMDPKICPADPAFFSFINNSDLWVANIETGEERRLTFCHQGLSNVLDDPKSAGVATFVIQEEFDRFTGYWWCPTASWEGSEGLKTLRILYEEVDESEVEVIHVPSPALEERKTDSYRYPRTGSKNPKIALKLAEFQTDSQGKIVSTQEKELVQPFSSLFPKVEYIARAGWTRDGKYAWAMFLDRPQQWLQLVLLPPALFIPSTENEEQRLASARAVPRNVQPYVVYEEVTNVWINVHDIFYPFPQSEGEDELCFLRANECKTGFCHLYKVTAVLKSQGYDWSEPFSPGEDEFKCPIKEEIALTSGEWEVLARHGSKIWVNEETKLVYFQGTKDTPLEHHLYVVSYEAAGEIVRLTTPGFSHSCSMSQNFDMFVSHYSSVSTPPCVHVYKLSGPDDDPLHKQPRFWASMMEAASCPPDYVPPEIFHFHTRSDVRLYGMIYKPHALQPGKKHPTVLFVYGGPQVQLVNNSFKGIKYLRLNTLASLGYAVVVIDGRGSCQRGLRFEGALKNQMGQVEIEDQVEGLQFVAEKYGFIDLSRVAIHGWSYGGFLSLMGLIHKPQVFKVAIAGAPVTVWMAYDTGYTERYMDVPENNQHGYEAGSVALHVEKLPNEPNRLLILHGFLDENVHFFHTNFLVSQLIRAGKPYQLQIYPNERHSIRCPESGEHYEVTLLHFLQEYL

[19] = biological target: Voltage-gated L-type calcium channel (Homo sapiens, UniProt Q13936+Q13698+Q01668+O60840); assay: Effect on L-type Ca2+ channel (unknown origin) up to 30 uM; in short: as §3
[20] = AUC (0 to 24 hrs) in rat at 100 mg/kg/day, po administered for 14 days; format: ADME, organism-based; set-up: dose 100 mg/kg/day, time < 24 hr, route oral; conditions: plasma
In short: (§5)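 Exploratory 14-day oral safety study in male rats dosed at 100 mg/kg/day; AUC(0-24h), Cmax and Tmax determined.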

[21] = Ratio of drug level in brain to plasma in CD-1 mouse
Dipeptidyl peptidase 4 = Dipeptidyl peptidase 4 (Mus musculus, UniProt P28843); assay: Inhibition of DPP4 in mouse plasma
Dipeptidyl peptidase 4, sequence (P28843 whole entry): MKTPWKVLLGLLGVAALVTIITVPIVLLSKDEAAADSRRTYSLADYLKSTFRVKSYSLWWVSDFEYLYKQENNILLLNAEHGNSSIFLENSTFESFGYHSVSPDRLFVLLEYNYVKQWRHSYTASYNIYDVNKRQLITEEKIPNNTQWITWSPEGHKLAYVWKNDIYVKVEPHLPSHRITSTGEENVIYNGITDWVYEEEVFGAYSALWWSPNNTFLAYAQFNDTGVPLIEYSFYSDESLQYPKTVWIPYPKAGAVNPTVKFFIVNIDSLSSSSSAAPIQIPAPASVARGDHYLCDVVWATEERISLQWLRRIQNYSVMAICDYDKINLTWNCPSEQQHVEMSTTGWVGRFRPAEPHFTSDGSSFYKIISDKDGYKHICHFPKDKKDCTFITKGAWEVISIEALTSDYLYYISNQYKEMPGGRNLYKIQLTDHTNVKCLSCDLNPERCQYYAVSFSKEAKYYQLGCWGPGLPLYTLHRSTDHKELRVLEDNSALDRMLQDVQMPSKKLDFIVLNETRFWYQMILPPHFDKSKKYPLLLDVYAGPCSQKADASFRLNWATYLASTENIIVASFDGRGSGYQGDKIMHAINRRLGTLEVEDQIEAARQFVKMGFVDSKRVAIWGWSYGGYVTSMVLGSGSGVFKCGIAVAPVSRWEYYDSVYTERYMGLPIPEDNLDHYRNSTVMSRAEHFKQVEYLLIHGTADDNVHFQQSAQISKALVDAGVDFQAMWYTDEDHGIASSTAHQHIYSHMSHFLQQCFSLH
In short: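 Plasma DPP-4 inhibition measured in 50% mouse plasma; IC50 read-out.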

Prolyl endopeptidase = biological target: T1, Prolyl endopeptidase (Homo sapiens, UniProt P48147); assay: Inhibition of PEP (unknown origin)
T1 sequence (P48147 whole entry): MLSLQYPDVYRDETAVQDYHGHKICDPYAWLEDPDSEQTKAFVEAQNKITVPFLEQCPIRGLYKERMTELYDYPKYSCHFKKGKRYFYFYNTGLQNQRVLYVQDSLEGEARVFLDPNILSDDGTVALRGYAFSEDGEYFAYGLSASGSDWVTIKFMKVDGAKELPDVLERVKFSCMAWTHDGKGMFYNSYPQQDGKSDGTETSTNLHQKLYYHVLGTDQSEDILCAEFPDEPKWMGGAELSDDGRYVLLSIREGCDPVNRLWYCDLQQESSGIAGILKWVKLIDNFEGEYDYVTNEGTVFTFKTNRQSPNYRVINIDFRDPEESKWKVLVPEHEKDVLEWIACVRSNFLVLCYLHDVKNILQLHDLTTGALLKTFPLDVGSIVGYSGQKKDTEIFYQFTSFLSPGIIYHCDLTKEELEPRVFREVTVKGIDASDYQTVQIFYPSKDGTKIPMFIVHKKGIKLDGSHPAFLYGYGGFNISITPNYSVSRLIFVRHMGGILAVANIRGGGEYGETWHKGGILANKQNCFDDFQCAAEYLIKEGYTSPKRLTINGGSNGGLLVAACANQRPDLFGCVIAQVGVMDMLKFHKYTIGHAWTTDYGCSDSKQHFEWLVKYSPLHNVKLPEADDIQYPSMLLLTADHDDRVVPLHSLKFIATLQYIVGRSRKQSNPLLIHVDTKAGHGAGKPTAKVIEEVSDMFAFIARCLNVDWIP

Mus musculus [22] = species on record: Mus musculus; assay: animal or person; conditions: Blood, po, 1 h, read-out: INH
[23] = Ratio of drug level in brain to plasma in human
Dipeptidyl peptidase 2 = Dipeptidyl peptidase 2 (Homo sapiens, UniProt Q9UHL4); assay: Inhibition of QPP (unknown origin)
[24] = Unbound fraction in beagle dog plasma at 1 to 100 uM; format: ADME, cell-free, Canis lupus familiaris
In short: (§6)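 Radiolabelled ([3H]) compound added to plasma at 1, 10 and 100 μM; mean percentage unbound reported for each species.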

Rattus norvegicus [25] = assay: Toxicity in rat assessed as decrease in cholesterol level at 100 mg/kg/day, po for 14 days; format: organism-based; set-up: route oral; conditions: in vivo, 336 h; in short: as §4
Plasma = assay: Plasma concentration in mouse at 0.3 mg/kg, po; format: ADME, organism-based; set-up: dose 0.3 mg/kg, route oral; conditions: in vivo
In short: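 Lean mice dosed orally 1 h before an oral dextrose challenge (OGTT); plasma drug concentration measured alongside plasma DPP-4 activity in the accompanying pharmacodynamic study.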

[26] = biological target: Voltage-dependent L-type calcium channel subunit alpha-1C (Homo sapiens, UniProt Q13936); assay: Inhibition of Cav1.2 (unknown origin)
[27] = Unbound fraction in CD-1 mouse plasma at 1 to 100 uM; format: ADME, cell-free; in short: as §6
Rattus norvegicus [28] = assay: Toxicity in rat assessed as physical signs at 100 mg/kg/day, po for 14 days; format: organism-based; set-up: route oral; conditions: in vivo, 336 h; in short: as §4
Rattus norvegicus [29] = assay: Toxicity in rat assessed as decrease in triglyceride level at 100 mg/kg/day, po for 14 days; format: organism-based; set-up: route oral; conditions: in vivo, 336 h; in short: as §4
Rattus norvegicus [30] = assay: Toxicity in rat assessed as decrease in glucose level at 100 mg/kg/day, po for 14 days; format: organism-based; set-up: route oral; conditions: in vivo, 336 h; in short: as §4
Salmonella typhimurium = assay: Genotoxicity in Salmonella typhimurium by Ames mutagenicity test; format: toxicity, organism-based; conditions: salmonella enterica subsp. enterica serovar typhimurium
Mus musculus [31] = species on record: Mus musculus; assay: animal or person; conditions: Blood, po, 1 h, read-out: INH; remark: listed apart in the source
[32] = Ratio of drug level in brain to plasma in beagle dog
[33] = Cmax in rat at 100 mg/kg/day, po administered for 14 days; format: ADME, organism-based; set-up: dose 100 mg/kg/day, route oral; conditions: in vivo; in short: as §5
Dipeptidyl peptidase 8 = Dipeptidyl peptidase 8 (Homo sapiens, UniProt Q6V1X1); assay: Inhibition of DPP8 (unknown origin)
Dipeptidyl peptidase 8, sequence (Q6V1X1 whole entry): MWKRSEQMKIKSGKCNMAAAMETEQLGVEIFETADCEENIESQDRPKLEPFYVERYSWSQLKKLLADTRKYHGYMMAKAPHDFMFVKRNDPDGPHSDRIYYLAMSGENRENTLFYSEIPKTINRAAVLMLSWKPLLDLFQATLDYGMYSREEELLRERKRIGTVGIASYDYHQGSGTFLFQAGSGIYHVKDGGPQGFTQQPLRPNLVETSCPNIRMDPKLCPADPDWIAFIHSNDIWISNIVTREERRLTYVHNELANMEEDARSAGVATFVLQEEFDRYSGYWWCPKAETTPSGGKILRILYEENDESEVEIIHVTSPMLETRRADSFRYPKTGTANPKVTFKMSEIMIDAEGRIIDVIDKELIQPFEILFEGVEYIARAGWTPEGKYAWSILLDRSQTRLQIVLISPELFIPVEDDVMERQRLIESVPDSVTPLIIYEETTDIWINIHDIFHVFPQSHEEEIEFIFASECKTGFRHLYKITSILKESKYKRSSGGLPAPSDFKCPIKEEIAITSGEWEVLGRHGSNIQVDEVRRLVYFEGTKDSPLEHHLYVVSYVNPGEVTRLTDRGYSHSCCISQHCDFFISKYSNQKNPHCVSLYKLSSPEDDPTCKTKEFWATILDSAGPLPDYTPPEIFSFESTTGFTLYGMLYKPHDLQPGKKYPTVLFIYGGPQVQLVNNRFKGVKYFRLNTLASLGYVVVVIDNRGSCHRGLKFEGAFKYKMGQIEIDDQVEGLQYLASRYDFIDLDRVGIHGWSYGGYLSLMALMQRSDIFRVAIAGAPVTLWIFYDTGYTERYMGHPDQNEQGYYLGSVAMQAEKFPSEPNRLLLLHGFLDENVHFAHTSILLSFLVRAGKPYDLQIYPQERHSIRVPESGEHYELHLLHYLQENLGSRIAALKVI

Prolyl endopeptidase FAP = biological target: T2, Prolyl endopeptidase FAP (Homo sapiens, UniProt Q12884); assay: Inhibition of FAP (unknown origin)
T2 sequence (Q12884 whole entry): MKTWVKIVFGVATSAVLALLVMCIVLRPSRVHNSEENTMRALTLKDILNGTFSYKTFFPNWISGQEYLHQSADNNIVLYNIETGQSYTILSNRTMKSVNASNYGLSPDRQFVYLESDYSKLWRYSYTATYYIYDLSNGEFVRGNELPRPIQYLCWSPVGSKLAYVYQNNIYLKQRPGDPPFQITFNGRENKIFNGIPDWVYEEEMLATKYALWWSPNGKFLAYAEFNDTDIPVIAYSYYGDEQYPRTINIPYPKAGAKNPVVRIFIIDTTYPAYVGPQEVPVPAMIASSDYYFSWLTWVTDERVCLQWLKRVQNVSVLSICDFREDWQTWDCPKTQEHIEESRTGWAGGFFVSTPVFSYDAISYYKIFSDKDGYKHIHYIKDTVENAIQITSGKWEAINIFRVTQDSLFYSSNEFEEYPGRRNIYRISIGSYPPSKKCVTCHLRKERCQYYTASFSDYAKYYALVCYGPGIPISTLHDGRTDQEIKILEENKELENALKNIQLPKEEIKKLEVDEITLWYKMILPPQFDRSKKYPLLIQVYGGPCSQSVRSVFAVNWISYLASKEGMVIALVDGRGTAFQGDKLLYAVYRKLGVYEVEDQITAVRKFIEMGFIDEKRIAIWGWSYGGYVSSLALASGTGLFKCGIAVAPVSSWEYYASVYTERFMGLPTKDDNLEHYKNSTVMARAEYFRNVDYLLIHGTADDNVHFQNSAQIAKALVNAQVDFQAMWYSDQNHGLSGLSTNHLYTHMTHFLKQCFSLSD

[34] = Unbound fraction in Sprague-Dawley rat plasma at 1 to 100 uM; format: ADME, cell-free; in short: as §6
[35] = Tmax in rat at 100 mg/kg/day, po administered for 14 days; format: ADME, organism-based; set-up: route oral; conditions: in vivo; in short: as §5
[36] = Unbound fraction in human plasma at 1 to 100 uM; format: ADME, cell-free; in short: as §6

## CS(=O)(=O)n1cc2c(n1)CN([C@H]1CO[C@H](c3cc(F)ccc3F)[C@@H](N)C1)C2.O=C(O)C(F)(F)F
Rattus norvegicus [1]
  AUC/dose: 47.8 µM·h/mg/kg
[2]
  Cmax: 9 µM
[3]
  Vd: 0.8 L/kg
[4]
  Tmax: 1 h
[5]
  Tmax: 1.3 h
In vivo [6]
  clearance: 0.9 mL/min/kg
In vivo [7]
  bioavailability: 100%
[8]
  Cmax: 5.9 µM
[9]
  half-life: 11 h
[10]
  clearance: 1.1 mL/min/kg
Canis familiaris
  AUC/dose: 54 µM·h/mg/kg
In vivo [11]
  half-life: 22 h
[12]
  Vd: 1.3 L/kg
[13]
  bioavailability: 100%

## CS(=O)(=O)n1cc2c(n1)CN([C@H]1CO[C@H](c3cc(F)ccc3F)[C@@H](N)C1)C2 [OMARIGLIPTIN]
[14]
  IC50: > 30 µM
Rattus norvegicus [15]
  Activity: Non-toxic
[16]
  IC50: > 30 µM
Mus musculus [17]
  inhibition in vivo at 0.3 mg/kg: 85%
[18]
  Kp: 0.6
Dipeptidyl peptidase 9
  IC50: > 67 µM
[19]
  Activity: Not Active
[20]
  AUC at 24 h: 5000 µM·h
[21]
  Kp: 0.6
Dipeptidyl peptidase 4
  IC50: 0.0439 µM
Prolyl endopeptidase
  IC50: > 67 µM
Mus musculus [22]
  inhibition in vivo at 0.3 mg/kg: 51%
[23]
  Kp: 0.6
Dipeptidyl peptidase 2
  IC50: > 67 µM
[24]
  fraction unbound at up to 100 µM: 0.43
Rattus norvegicus [25]
  Activity: Toxic
Plasma
  concentration: 0.521 µM
[26]
  IC50: > 30 µM
[27]
  fraction unbound at up to 100 µM: 0.38
Rattus norvegicus [28]
  Activity: Non-toxic
Rattus norvegicus [29]
  Activity: Toxic
Rattus norvegicus [30]
  Activity: Toxic
Salmonella typhimurium
  Activity: Non-toxic
Mus musculus [31]
  inhibition in vivo at 0.01 mg/kg: 7%
[32]
  Kp: 0.6
[33]
  Cmax: 371 µM
Dipeptidyl peptidase 8
  IC50: > 67 µM
Prolyl endopeptidase FAP
  IC50: > 67 µM
[34]
  fraction unbound at up to 100 µM: 0.15
[35]
  Tmax: 2 h
[36]
  fraction unbound at up to 100 µM: 0.68
